Measurements pooled from the literature.
Lines come from different studies, so protocols differ.
Target: Serine/threonine-protein kinase PAK 1 (PAK1, Homo sapiens, UniProt Q13153)

Structure (SMILES)	read-out	action	method	concentration	endpoint	result
N#Cc1ccc(NC(=O)Nc2ccccc2)cc1	cell-free assay		competition with immobilised ligand	25 µM	remaining binding	92%
C[C@H]1CC[C@H](n2c3cnccc3c3cnc(Nc4ccc5c(n4)CCN(C(=O)CO)C5)nc32)CC1	cell-free assay			1 µM	remaining signal	100%
CCCCC(=O)Nc1ccc(-c2ccc3ncn(CCC)c(=O)c3c2)cn1	binding		competition with immobilised ligand	0.5 µM	remaining binding	97%
C=CC(=O)N1CCC([C@@H]2CCNc3c(C(N)=O)c(-c4ccc(Oc5ccccc5)cc4)nn32)CC1	enzyme activity	inhibitor		1 µM	inhibition	9%
C1=C/COCc2cc(ccc2OCCN2CCCC2)Nc2nccc(n2)-c2cccc(c2)COC/1	binding			0.1 µM	remaining binding	100%
COc1ccc2oc(-c3ccc4nc(N)oc4c3)c/c(=N\c3ccccc3NC(=O)CCN)c2c1	binding			1 µM	remaining binding	104%
CC#CC(=O)N1CCC[C@H]1c1nc(-c2ccc(C(=O)Nc3ccccn3)cc2)c2c(N)nccn12	enzyme activity	inhibitor		1 µM	inhibition	1%
COc1ccc2[nH]c3c4[nH]c5ccc(OC)cc5c4c4c(c3c2c1)C(=O)NC4=O	binding			1 µM	remaining binding	70%
